Calls of active or inactive are those of the source. The rule behind the calls is not given here.
Columns and labels:
IMR-32 = experiment: Growth inhibition of human IMR32 cells at 10 uM by sulforhodamine B assay; format: functional; conditions: read-out: GI
Procedure, shortened: (§1)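 Single-dose 10 µM screen by sulforhodamine B assay, reported as percent inhibition of cell proliferation. Cells grown in medium with 10% heat-inactivated FBS at 37 °C, 5% CO2, and treated at about 70% confluence or in log phase. Compounds dissolved in DMSO; controls received vehicle (<0.5% v/v).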

SK-N-SH = experiment: Growth inhibition of human SK-N-SH cells at 10 uM by sulforhodamine B assay; format: functional; conditions: read-out: GI; procedure, shortened: as §1
SiHa [1] = experiment: Growth inhibition of human SiHa cells at 10 uM by sulforhodamine B assay; format: functional; conditions: read-out: GI; procedure, shortened: as §1
SW-620 = experiment: Growth inhibition of human SW620 cells at 10 uM by sulforhodamine B assay; format: functional; conditions: read-out: GI; procedure, shortened: as §1
HCT-15 = experiment: Growth inhibition of human HCT15 cells at 10 uM by sulforhodamine B assay; format: functional; conditions: read-out: GI; procedure, shortened: as §1
[2] = Growth inhibition of human 502713 cells at 10 uM by sulforhodamine B assay; format: functional; conditions: read-out: GI; procedure, shortened: as §1
DU-145 = experiment: Growth inhibition of human DU145 cells at 10 uM by sulforhodamine B assay; format: functional; conditions: read-out: GI; procedure, shortened: as §1
A549 = experiment: Growth inhibition of human A549 cells at 10 uM by sulforhodamine B assay; format: functional; conditions: read-out: GI; procedure, shortened: as §1
HEp-2 = experiment: Growth inhibition of human Hep2 cells at 10 uM by sulforhodamine B assay; format: functional; conditions: read-out: GI; procedure, shortened: as §1
OVCAR-5 = experiment: Growth inhibition of human OVCAR5 cells at 10 uM by sulforhodamine B assay; format: functional; conditions: read-out: GI; procedure, shortened: as §1
HL-60 [3] = experiment: Growth inhibition of human HL60 cells after 48 hrs by MTT assay; format: functional, cell-based; conditions: HL-60, 48 h
SiHa [4] = experiment: Growth inhibition of human SiHa cells after 48 hrs by MTT assay; format: functional, cell-based
CV-1 = experiment: Growth inhibition of african green monkey CV1 cells after 48 hrs by MTT assay; format: cell-based; conditions: Chlorocebus aethiops, CV-1, 48 h
[5] = Therapeutic ratio of IC50 for african green monkey CV1 cells to IC50 for human HL60 cells; format: ADME, cell-based, HL-60; conditions: CV1 cells and HL60 cells, read-out: Ratio IC50
HL-60 [6] = experiment: Induction of apoptosis in human HL60 cells assessed as early apoptotic cells at 1 uM after 24 hrs using Annexin V-FITC and propidium iodide staining by flow cytometry relative to control; format: functional
Procedure, shortened: (§2)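 HL-60 cells (1 x 10^5 per 1.5 mL) treated 24 h, washed twice in PBS and stained in binding buffer with annexin V-FITC and PI. Flow cytometry with FITC in FL-1 (530 nm) and PI in FL-2 (585 nm), using quadrant statistics: lower right taken as apoptotic, upper right as post-apoptotic necrotic. Representative of three independent experiments.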

HL-60 [7] = experiment: Induction of apoptosis in human HL60 cells assessed as non-viable necrotic cells at 1 uM after 24 hrs using Annexin V-FITC and propidium iodide staining by flow cytometry relative to control; format: functional; procedure, shortened: as §2
HL-60 [8] = experiment: Induction of apoptosis in human HL60 cells assessed as late apoptotic cells at 1 uM after 24 hrs using Annexin V-FITC and propidium iodide staining by flow cytometry relative to control; format: functional; procedure, shortened: as §2
HL-60 [9] = experiment: Induction of apoptosis in human HL60 cells assessed as caspase3 activation using DEVD-AFC as substrate at 1 uM after 24 hrs by fluorimetry relative to control; format: functional
Procedure, shortened: (§3)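 HL-60 cells (2 x 10^6) treated 24 h, washed and lysed. Caspase-3, -8 and -9 activities in lysates measured fluorometrically with a commercial caspase fluorescent assay kit. Two independent experiments, each in duplicate.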

HL-60 [10] = experiment: Induction of apoptosis in human HL60 cells assessed as caspase8 activation using IETD-AFC as substrate at 1 uM after 24 hrs by fluorimetry relative to control; format: functional; procedure, shortened: as §3
HL-60 [11] = experiment: Induction of apoptosis in human HL60 cells assessed as caspase9 activation using LEHD-AMC as substrate at 1 uM after 24 hrs by fluorimetry relative to control; format: functional; procedure, shortened: as §3
HL-60 [12] = experiment: Induction of apoptosis in human HL60 cells assessed as DNA ladder formation at 1 uM after 24 hrs by agarose gel electrophoresis; format: functional, cell-based
Procedure, shortened: (§4)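 Cells treated 24 h, then 2 x 10^6 cells lysed (Triton X-100 buffer, pH 8.0) with RNase at 37 °C for 90 min and proteinase-K at 50 °C for 1 h. DNA phenol/chloroform-extracted and ethanol-precipitated, then run on 1.8% agarose at 50 V for 1.5 h in TAE. Ladders viewed under UV.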

HL-60 [13] = experiment: Induction of apoptosis in human HL60 cells assessed as DNA ladder formation at 10 uM after 24 hrs by agarose gel electrophoresis; format: functional, cell-based; procedure, shortened: as §4
SiHa [14] = experiment: Induction of apoptosis in human SiHa cells assessed as DNA ladder formation at 10 uM after 24 hrs by agarose gel electrophoresis; format: functional, cell-based; procedure, shortened: as §4
HeLa = experiment: Induction of apoptosis in human HeLa cells assessed as DNA ladder formation at 10 uM after 24 hrs by agarose gel electrophoresis; format: functional, cell-based; procedure, shortened: as §4
HL-60 [15] = experiment: Cell cycle arrest in human HL60 cells assessed as accumulation at sub-G0 phase measuring DNA damage at 1 uM after 24 hrs using propidium iodide staining by flow cytometry (reference value: 1%); format: functional
Procedure, shortened: (§5)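 HL-60 cells (1 x 10^5 per 1.5 mL) treated 24 h, then fixed in 70% cold ethanol at −20 °C overnight. RNase digestion (400 µg/ml) at 37 °C for 45 min, then propidium iodide (10 µg/ml) for 30 min. Flow cytometry on 10,000 events, FL2-A vs FL2-W, with doublet discrimination. Sub-G0 (hypodiploid) peak taken as apoptotic cells. Mean ± SD of three independent experiments.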

HL-60 [16] = experiment: Cell cycle arrest in human HL60 cells assessed as accumulation at G1 phase at 1 uM after 24 hrs using propidium iodide staining by flow cytometry; format: functional, cell-based; procedure, shortened: as §5
HL-60 [17] = experiment: Cell cycle arrest in human HL60 cells assessed as accumulation at S phase at 1 uM after 24 hrs using propidium iodide staining by flow cytometry; format: functional, cell-based; procedure, shortened: as §5
HL-60 [18] = experiment: Cell cycle arrest in human HL60 cells assessed as accumulation at G2/M phase at 1 uM after 24 hrs using propidium iodide staining by flow cytometry; format: functional, cell-based; procedure, shortened: as §5
HL-60 [19] = experiment: Induction of apoptosis in human HL60 cells assessed as increase of reactive oxygen species level at 1 uM after 24 hrs using DCFH-DA fluorescent dye based flow cytometric analysis relative to control; format: functional
Procedure, shortened: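 HL-60 cells (1 x 10^5 per 1.5 mL) treated 24 h, then loaded with 10 µM H2DCFDA for 30 min at 37 °C. Washed twice in PBS and read in FL-1 (530 nm). Percentage of DCF-positive cells determined; mean ± SD of three experiments.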

HL-60 [20] = experiment: Induction of NO production in human HL60 cells at 1 uM after 24 hrs using DAF-2DA fluorescent dye based flow cytometric analysis; format: functional, cell-based
Procedure, shortened: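 HL-60 cells (1 x 10^5 per 1.5 mL) preloaded 30 min with 10 µM DAF-2-DA before treatment. After 24 h exposure, cells were washed and read by flow cytometry in FL-1 as NO-positive population. Mean ± SD of three independent experiments.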

HL-60 [21] = experiment: Induction of apoptosis in human HL60 cells assessed as decrease in mitochondrial membrane potential at 1 uM after 24 hrs using rhodamine 123 staining by flow cytometry; format: functional
Procedure, shortened: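 HL-60 cells (1 x 10^5 per 1.5 mL) treated 24 h, then stained with rhodamine-123 (5 µg/mL final) for 1 h. Washed, and propidium iodide (5 µg/mL) added just before reading. FL-1 fluorescence from 10,000 events; percentage of low Rh-123 cells taken as loss of membrane potential. Mean ± SD, n=3.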

HL-60 [22] = experiment: Inhibition of NF-kappaB expression in human HL60 cells at 1 uM after 24 hrs by Western blotting; format: functional, cell-based
Procedure, shortened: (§6)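 HL-60 cells treated 24 h and lysed in RIPA buffer on ice; protein measured by Bradford against a BSA standard. 50 µg resolved by SDS-PAGE and transferred to PVDF, blocked in 5% milk/TBST, then primary antibodies 1:1000 for 2 h and HRP secondary 1:1000 for 1 h. ECL detection with β-actin as loading control; bands quantified by densitometry.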

HL-60 [23] = experiment: Inhibition of survivin expression in human HL60 cells at 1 uM after 24 hrs by Western blotting; format: functional, cell-based; procedure, shortened: as §6
HL-60 [24] = experiment: Induction of apoptosis in human HL60 cells assessed as PARP cleavage at 1 uM after 24 hrs by Western blotting; format: functional, cell-based; procedure, shortened: as §6
HL-60 [25] = experiment: Inhibition of HSP-90 expression in human HL60 cells at 1 uM after 24 hrs by Western blotting; format: functional, cell-based; procedure, shortened: as §6
HL-60 [26] = experiment: Inhibition of Bcl-2 expression in human HL60 cells at 1 uM after 24 hrs by Western blotting; format: functional, cell-based; procedure, shortened: as §6

SMILES	inhibition of growth at 10 µM (IMR-32)	inhibition of growth at 10 µM (SK-N-SH)	inhibition of growth at 10 µM (SiHa [1])	inhibition of growth at 10 µM (SW-620)	inhibition of growth at 10 µM (HCT-15)	inhibition of growth at 10 µM [2]	inhibition of growth at 10 µM (DU-145)	inhibition of growth at 10 µM (A549)	inhibition of growth at 10 µM (HEp-2)	inhibition of growth at 10 µM (OVCAR-5)	Activity (HL-60 [6])	Activity (HL-60 [7])	Activity (HL-60 [8])	Activity (HL-60 [9])	Activity (HL-60 [10])	Activity (HL-60 [11])	Activity (HL-60 [12])	Activity (HL-60 [13])	Activity (SiHa [14])	Activity (HeLa)	further results
O=C(Nc1nc2ccc([N+](=O)[O-])cc2s1)c1cccnc1Nc1ccc(F)cc1	33%	63%	23%	67%	55%	66%	51%	18%	52%	53%	9%	45%	5%	inactive	inactive	inactive	Active	Active	inactive	inactive	IC50 (HL-60 [3]): 0.3 µM; IC50 (SiHa [4]): 7 µM; IC50 (CV-1): 15 µM; selectivity ratio [5]: 50; Activity (HL-60 [15]): 60%; Activity (HL-60 [16]): inactive; Activity (HL-60 [17]): inactive; Activity (HL-60 [18]): inactive; Activity (HL-60 [19]): 16%; Activity (HL-60 [20]): inactive; Activity (HL-60 [21]): Active; inhibition (HL-60 [22]): inactive; inhibition (HL-60 [23]): Active; Activity (HL-60 [24]): Active; inhibition (HL-60 [25]): Active; inhibition (HL-60 [26]): inactive
O=C(Nc1nc2ccc([N+](=O)[O-])cc2s1)c1cccnc1Nc1ccc(Cl)cc1Cl	48%	50%	35%	61%	75%	2%	39%	19%	14%	0%	9%	40%	5%	inactive	inactive	inactive	Active	Active	inactive	inactive	Activity (HL-60 [15]): 25%; Activity (HL-60 [16]): inactive; Activity (HL-60 [17]): inactive; Activity (HL-60 [18]): inactive; Activity (HL-60 [19]): inactive; Activity (HL-60 [20]): inactive; Activity (HL-60 [21]): Active; inhibition (HL-60 [22]): inactive; inhibition (HL-60 [23]): Active; Activity (HL-60 [24]): Active; inhibition (HL-60 [26]): inactive
CN1c2ccccc2S(=O)(=O)n2nc(-c3cccnc3Nc3ccc(Cl)cc3Cl)nc21	47%	16%	13%	62%	27%	49%	11%	15%	0%	23%	7%	13%	3%	inactive	inactive	inactive	Active	Active	inactive	inactive	IC50 (HL-60 [3]): 0.64 µM; IC50 (SiHa [4]): > 50 µM; IC50 (CV-1): > 100 µM; selectivity ratio [5]: > 156; Activity (HL-60 [15]): 20%; Activity (HL-60 [16]): inactive; Activity (HL-60 [17]): inactive; Activity (HL-60 [18]): inactive; Activity (HL-60 [19]): inactive; Activity (HL-60 [20]): inactive; inhibition (HL-60 [22]): inactive; inhibition (HL-60 [23]): Active; Activity (HL-60 [24]): Active; inhibition (HL-60 [26]): inactive

Reference: ChEMBL document CHEMBL1926589, “2-Anilinonicotinyl linked 2-aminobenzothiazoles and [1,2,4]triazolo[1,5-b] [1,2,4]benzothiadiazine conjugates as potential mitochondrial apoptotic inducers” (Bioorg Med Chem, 2011)
